System: MS2 coat protein
Test: apparent Kd, MS2 coat protein; higher = weaker binding; RNA-MaP array; FMN 200 µM where present
Summary of the method: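 Designs on Illumina sequencing-chip clusters, transcribed by stalled E. coli RNA polymerase, were exposed to SNAP-549-labelled MS2 coat protein in doubling steps from 0.7 or 1.5 nM up to 3 µM, without and then with constant ligand. The buffer held 100 mM Tris-HCl pH 7.5, 80 mM KCl, 4 mM MgCl2, BSA, DTT, yeast tRNA and Tween-20. Apparent Kd values are medians of filtered per-cluster binding-curve fits to green signal normalised to red-channel RNA signal and control-cluster median Fmax.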

[1] = designed as: OFF switch for flavin mononucleotide, no ligand
[2] = ligand present: flavin mononucleotide, designed as: OFF switch for flavin mononucleotide
[3] = designed as: ON switch for flavin mononucleotide, no ligand
[4] = ligand present: flavin mononucleotide, designed as: ON switch for flavin mononucleotide

| Sequence | apparent Kd [1] | apparent Kd [2] | apparent Kd [3] | apparent Kd [4] |
| --- | --- | --- | --- | --- |
| UAUGAGCGAGGAUAUGCUUGGGACUGUCGGAAGGUGGCGGGACAUGAGGAUCACCCAUGUAGAAGGCGCGAGCG | 0.0707 µM | 0.0828 µM |  |  |
| UAUGUUGUUGUGAGGAUAUACUUAGUUUGACCGUAGUAGAAGGCACAUGAGGAUCACCCAUGUAGAUGUUUGGU | 0.0158 µM | 0.0295 µM |  |  |
| UAUUAAUACGAAGGAUAUGGUUACAUGAGGAUCACCCAUGUAUGUAUAUUGAUCUAGAUAUUUAACCAGAAGGUCGGGAGUAAA | 0.039 µM | 0.0382 µM |  |  |
| UAUUAAUACGAAGGAUAUGGUUACAUGAGGAUCACCCAUGUAUGUAUAUUGAUCUAGAUUUUUAACCAGAAGGUCGUGAGUAAA | 0.0349 µM | 0.059 µM |  |  |
| UAUUAGCUAGGAUAUACAUGAGGAUCACCCAUGUCACGGGUCAACUUGUCCUAUGCGUGUAGAAGGAGCGACCC | 0.0177 µM | 0.0217 µM |  |  |
| UAUUAGCUAGGAUAUACAUGAGGAUCACCCAUGUCACGGGUCCACUUGUCCUAUGCGUGUAGAAGGAGCGACCC | 0.0225 µM | 0.0258 µM |  |  |
| UAUUCACAUGAGGAUCACCCAUGUAGAAGGCCGAGCCUGGCCACGGUUACAAGCCGUGGAGAGCCGGAGGAUAUACAGCUGGUG | 0.14 µM | 0.0278 µM |  |  |
| UAUUUGUCAGGAUAUGAGUCGUAGAACAAUAGUACUACGUCUCAGAAGGGACAUGAGGAUCACCCAUGUGCCUC | 0.0255 µM | 0.217 µM |  |  |
| UAUUUUGAAGUAGGAUAUCAACACACAUGAGGAUCACCCAUGUUAGAUGUGGAUGUUGUAUGUUAUGAGAAGGACUUCGAUUCG | 0.0206 µM | 0.0764 µM |  |  |
| UAUUUUUAUGUAAGGAUAUGGGUUUGGUUGCGGGCUUAGAAGGUACAUGAGGAUCACCCAUGUAUUUUGUGCGU | 0.0169 µM | 0.0183 µM |  |  |
| UCAAGAAGGCAGAAGGGUCCUCACAUGAGGAUCACCCAUGUAGAUAUGGAUAGGAUAUGUCUAGAGAAGUGUUGCUCUAAGGGU |  |  | 1.05 µM | 0.159 µM |
| UCAAGUAUGUAGGAUAUCGAUGUCUACGGACAUCGAGAAGGACGUACAUGAGGAUCACCCAUGUAACUUGCAUG | 0.464 µM | 0.188 µM |  |  |
| UCACAGUGUCGUUAUCCGUAGCGAACAUGAGGAUCACCCAUGUAGGAUAUGUUAUUAAACUAAUAACAGAAGGACGUUGGUCUC | 0.0832 µM | 0.53 µM |  |  |
| UCACGGCUCGGAGGAUAUGACACAUGAGGAUCACCCAUGUGUGUAAGCCAAUAAACCUACAAAUGUCAGAAGGCCGCGCCUCAU | 0.0153 µM | 0.0147 µM |  |  |
| UCACGGGACUAAGGAUAUAUGAGUACCAUUUACAUAGAAGGUAGAAUGUUAGAUCAUAAACUAAACAUGAGGAUCACCCAUGUU | 0.0194 µM | 0.0186 µM |  |  |
| UCACGGGACUAAGGAUAUAUGUGUACCAUUUUCAUAGAAGGUAGAAUGUUUGAUCAUAAACUAAACAUGAGGAUCACCCAUGUU | 0.027 µM | 0.0251 µM |  |  |
| UCACGGGAUUGAGGAUAUAUAUUAAUUUUUACAAUAGAAGGCAAAUUGUUAGUUUUUUCACUUUACAUGAGGAUCACCCAUGUU | 0.0262 µM | 0.024 µM |  |  |
| UCACGGUAUGUAGGAUAUGCAUAGCAUUGCUAUGCAGAAGGACAUGAGGAUCACCCAUGUAUGUAUUCCAUACUAAUCCCGUGC | 0.00601 µM | 0.00603 µM |  |  |
| UCACUUCGUGAGGAUAUGCAAGGACUAUGACUGGUAGAAGGCACGACAUGAGGAUCACCCAUGUCUGUGGGUCC | 0.017 µM | 0.0183 µM |  |  |
| UCAGGCUUCGAGAAGGACAUGAAUCGUAGCAUUGCUACGAUCAAAGAUACAUGAGGAUCACCCAUGUAGGAUAUCGGAGUCUGC | 0.00575 µM | 0.00763 µM |  |  |
| UCAGGCUUCGAGAAGGACAUGAAUCGUAGCAUUGCUACGAUCAUUGAUACAUGAGGAUCACCCAUGUAGGAUAUCGGAGUCUGC | 0.00599 µM | 0.00675 µM |  |  |
| UCAGGCUUCGAGAAGGACAUGAGGAUCACCCAUGUUAAUUAGAAGCAGCCGUGAGGCUGCAUCAUGUAGGAUAUCGGAGUCUGC | 0.00716 µM | 0.0248 µM |  |  |
| UCAGUAGAGUGAGGAUAUACGAAAGGCGAUCCAUACAUGAGGAUCACCCAUGUAGAAGGCACUCUACUGUAAGUCGGAAACGAC | 0.173 µM | 0.0123 µM |  |  |
| UCAUAUAUACAAGGAUAUCAAUGAUUUAUAGAUCCUACAUGAGGAUCACCCAUGUUUUUAUAUUUUGAGAAGGUGUAGUGUCUU |  |  | 0.214 µM | 0.333 µM |
| UCAUGGUAGCAGGAUAUGCUAUUUAUUUUUUAUGCAGAAGGGCUUACAUGAGGAUCACCCAUGUGUUAGGUUUA | 0.113 µM | 0.0252 µM |  |  |
| UCAUUUCUGAAAGGAUAUUAAUUCAUGACGAUACAUGAGGAUCACCCAUGUUAAGAAGGUUCAAAUACAAAUAAUGCAUUGUUC | 0.0132 µM | 0.0111 µM |  |  |
| UCAUUUCUGUAAGGAUAUUAAAACAUGACGAUACAUGAGGAUCACCCAUGUUAAGAAGGUACAAAUACAUAUAAUGCAAUGUUC | 0.0157 µM | 0.0148 µM |  |  |
| UCAUUUCUGUAAGGAUAUUUAAACAUGACGAUACAUGAGGAUCACCCAUGUAAAGAAGGUACAAAUACAUAUAAUGCAAUGUUC | 0.00755 µM | 0.00739 µM |  |  |

| Sequence | apparent Kd [1] | apparent Kd [2] | apparent Kd [3] | apparent Kd [4] |
| --- | --- | --- | --- | --- |
| UCCACGUGUGCAGGAUAUCCCACGAGCGCAACAUGAGGAUCACCCAUGUACCUGAGUCUCGGAACGGAGAAGGGUACAUGUUAA |  |  | 0.34 µM | 0.0452 µM |
| UCCGUGUGAGGAUAUUACGCUGUUCGGGAAACGCUCAUAGGUAAGAAGGCACAUGAGGAUCACCCAUGUCCAUA | 0.0237 µM | 0.0548 µM |  |  |
| UCCUCGAUGUAGAAGGCCGCGUCCGGCUCACGCGGAGGAUAUACAUGAGGAUCACCCAUGUGUCUGUGCCUUAUAUGGUACGGA | 0.111 µM | 0.0105 µM |  |  |
| UCCUCGAUGUAGAAGGCCGCGUCCGGCUCACGCGGAGGAUAUACAUGAGGAUCACCCAUGUGUUUGUGGCUAAUAUGGUACGAA | 0.159 µM | 0.0182 µM |  |  |
| UCCUCGUCAGGAUAUCCACGGAAUAGCGGGAUACCGAGCGUGGAGAAGGGACAUGAGGAUCACCCAUGUAAAAU | 0.0294 µM | 0.0612 µM |  |  |
| UCCUGAUCGAGAGGUAGGAGUGGUAGAAGGCGACCGGUGCCAGAUGACAUGAGGAUCACCCAUGUCGAGGAUAUACCACUGAAU | 0.00704 µM | 0.0121 µM |  |  |
| UCCUUGUCCUGAGGAUAUCCGAGGUUCCCAAAAGGAGAAGGCAGGACAUGAGGAUCACCCAUGUACCCAGAAAACGUGCAGAGU | 0.122 µM | 0.025 µM |  |  |
| UCCUUGUCCUGAGGAUAUCCGUGGUUCCCGAAAGGAGAAGGCAGGACAUGAGGAUCACCCAUGUACCCAGAAAACGUGCAGAGU | 0.163 µM | 0.273 µM |  |  |
| UCGAGUGGUUAGGAUAUCAUUGGUGCAUAUCAUUGAGAAGGAACUACAUGAGGAUCACCCAUGUGGCAGUGAUA | 0.0282 µM | 0.126 µM |  |  |
| UCGAUUAUACAAGGAUAUCAAUUGUAAUUGAGACUUACAUGAGGAUCACCCAUGUUAAUAUUUUUUGAGAAGGUGUAUUUUCAG |  |  | 0.0473 µM | 0.0268 µM |
| UCGCCUUAGUAAGGAUAUCACAUGAGGAUCACCCAUGUGGGCGUGACACGGUGAGAAGGUACGCGGCGAAGGUGCCAAGGCAUC | 0.387 µM | 0.044 µM |  |  |
| UCGCGGGAGCAGAAGGGACAGGCCUAUUGUCGUGAGGUCUGCACUUAACAUGAGGAUCACCCAUGUCAGGAUAUGCCCACGCGA | 0.0048 µM | 0.00494 µM |  |  |
| UCGCGGGUGCAGAAGGGAUAGGCCUAUUGUCGUGGAGUCUAAACUUAACAUGAGGAUCACCCAUGUCAGGAUAUGCCCACGCGA | 0.00917 µM | 0.0102 µM |  |  |
| UCGCUCCGUGUAGGAUAUCGCCGUUCUAUUCGGCGAGAAGGACAUGAGGAUCACCCAUGUAUGUUAUUAUCACGCGUGGCGCAA | 0.016 µM | 0.0191 µM |  |  |
| UCGCUGCGAGGAUAUACAUGAGGAUCACCCAUGUACGGGUCCGGGUCUUUGUCUAUUGGUAGAAGGCGCAGUGA | 0.0557 µM | 0.175 µM |  |  |
| UCGGAAUUCAAGAAGGACAUGAGGAUCACCCAUGUAGGAUAUUGACCCGAAUUGUGGGUUUUGCUGAUGCACUUCCCGAGGACA |  |  | 0.147 µM | 0.0116 µM |
| UCGUACAUUCGAGGAUAUCGGUGAUUAAUAAUACGAGAAGGCGAUUUAAGGCAUAAAGCCUUAGACAUGAGGAUCACCCAUGUA |  |  | 0.107 µM | 0.0705 µM |
| UCGUACUAGGGAGGAUAUGGGAAGAUACAUGAGGAUCACCCAUGUUUAAGAAUGCCGAGAGGCAACUAGAAGGCCCUAGUACCU |  |  | 0.391 µM | 0.0191 µM |
| UCGUAUACACAAGGAUAUCGAUGGCUUGUAGAUCCUACAUGAGGAUCACCCAUGUUUUUAUAUUGUGAGAAGGUGUAGUGUCGU |  |  | 1.32 µM | 1.21 µM |
| UCGUGCCGGGUUACGAUCGACCCACAUGAGGAUCACCCAUGUAGAAGGACCAGCGUCGGCCCUUGGUAGGAUAUACAUGAAAUC | 0.106 µM | 0.135 µM |  |  |
| UCUACAUAAAUUCAUCAAUACAGAAAGGAUAUGAGAUACAUGAGGAUCACCCAUGUGCAUGGGAAUUAGAAGGUUCAAUUAACU | 0.0985 µM | 0.0672 µM |  |  |
| UCUAGACAUGAGGAUCACCCAUGUGAGGAUAUGAUGCGAUCGUCGAAAGACGAUAGCAUCAGAAGGCACGUAUG | 0.0651 µM | 0.113 µM |  |  |
| UCUCAGUGAGGAUAUGCCAGGGACUAAUUCGUCCACCCGUCGCAGAAGGCACAUGAGGAUCACCCAUGUGGAUG | 0.109 µM | 0.0545 µM |  |  |
| UCUCUUCUGUAGAAGGCCCAACUUGUGAAGGCAACGAUGCUAUAGAAGUAGGGAGGAUAUACAUGAGGAUCACCCAUGUAGGAA | 0.00928 µM | 0.0134 µM |  |  |
| UCUCUUCUGUAGAAGGCCCGACUUGUGAAGACAACAAUGCUAUAGAAGUAGGGAGGAUAUACAUGAGGAUCACCCAUGUAGGAA | 0.0116 µM | 0.0293 µM |  |  |
| UCUGCUCGAGGAUAUACAUGAGGAUCACCCAUGUAACCCAGAAGCAUGGCCUCAGGAUGUAGAAGGCGACGCUA | 0.0173 µM | 0.0375 µM |  |  |
| UCUGGUCGAGGAUAUACAUAACGUGCUUCGGCACGAGAUCUACAUGAGGAUCACCCAUGUAGAAGGCGACCAGA | 0.0167 µM | 0.0467 µM |  |  |

Reference: the EternaBench riboswitch data
